Experiments:
Rattus norvegicus [1] = species: Rattus norvegicus; assay: Alkylating Activity after incubation for 30 minutes in rat liver in Hypoxic condition in absence of NADPH; format: functional, organism-based
Procedure, shortened: (§1)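 Phenobarbital-induced rat liver S-9 fraction (17.9 or 18.2 mg/mL protein), substrate 2.5 mM final (added in methanol/water 50:50), NADPH 5 mM or no cofactor, 30 min at 37 °C. Hypoxic samples purged with nitrogen 15–20 min in sealed vials. Stopped with ice-cold methanol, proteins removed; alkylating activity by NBP assay, absorbance at 542 nm, mean of two experiments.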

Rattus norvegicus [2] = species: Rattus norvegicus; assay: Alkylating Activity after incubation for 30 minutes in rat liver in Hypoxic condition in presence of NADPH; format: functional, organism-based; procedure, shortened: as §1
Rattus norvegicus [3] = species: Rattus norvegicus; assay: Metabolic stability after incubation for 30 minutes in rat liver in hypoxic condition in absence of NADPH; format: functional
Procedure, shortened: (§2)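 Phenobarbital-induced rat liver S-9 fraction, substrate 2.5 mM final, with 5 mM NADPH or no cofactor, 30 min at 37 °C, oxic or nitrogen-purged (hypoxic). Quenched with ice-cold methanol and centrifuged; supernatant analysed by TLC densitometry (ethyl acetate/ethanol eluent) for unchanged parent, reported as % remaining, mean ± SD of three experiments.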

Rattus norvegicus [4] = species: Rattus norvegicus; assay: Metabolic stability after incubation for 30 minutes in rat liver in hypoxic condition in presence of NADPH; format: functional; procedure, shortened: as §2
Rattus norvegicus [5] = species: Rattus norvegicus; assay: Metabolic stability after incubation for 30 minutes in rat liver in oxic condition in absence of NADPH; format: functional; procedure, shortened: as §2
Rattus norvegicus [6] = species: Rattus norvegicus; assay: Metabolic stability after incubation for 30 minutes in rat liver in oxic condition in presence of NADPH; format: functional; procedure, shortened: as §2
V79 = assay: In vitro cytotoxicity against Chinese hamster lung (V-79 cells) fibroblast determined using sulforhodamine B (SRB) assay; format: functional, cell-based; conditions: Cricetulus griseus
Procedure, shortened: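 V-79 Chinese hamster lung fibroblasts, about 15×10^3 cells/well, preincubated 24 h, then drug at eight concentrations for 48 h, aerobic. Fixed with cold TCA, stained with 0.4% SRB, dye solubilized in 10 mM Tris, read at 564 nm. % growth versus untreated control; first-order decay fit gives IC50. Triplicates, three experiments, mean ± SD.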

Rattus norvegicus [7] = species: Rattus norvegicus; assay: Alkylating Activity after incubation for 30 minutes in rat liver in oxic condition in absence of NADPH; format: functional, organism-based; procedure, shortened: as §1
Rattus norvegicus [8] = species: Rattus norvegicus; assay: Alkylating Activity after incubation for 30 minutes in rat liver in oxic condition in presence of NADPH; format: functional, organism-based; procedure, shortened: as §1

SMILES | Absorbance (Rattus norvegicus [1]) | Absorbance (Rattus norvegicus [2]) | Compound remaining (Rattus norvegicus [3]) [%] | Compound remaining (Rattus norvegicus [4]) [%] | Compound remaining (Rattus norvegicus [5]) [%] | Compound remaining (Rattus norvegicus [6]) [%] | IC50 (V79) [µM] | Absorbance (Rattus norvegicus [7]) | Absorbance (Rattus norvegicus [8])
NP(=O)(OCCc1noc2ccc([N+](=O)[O-])cc12)N(CCCl)CCCl (stereo unspecified) | 0.85 | 2.23 | 76 | 1 | 79 | 1 | 311 |  | 
NP(=O)(OCCc1noc2ccccc12)N(CCCl)CCCl (stereo unspecified) | 0.38 | 2.02 | 98 | 34 | 97 | 33 | 411 | 0.26 | 1.97
CCc1noc2ccccc12 |  |  |  |  |  |  | > 2000 |  | 
COc1ccc2c(CCOP(N)(=O)N(CCCl)CCCl)noc2c1 (stereo unspecified) | 0.42 | 2.35 | 79 | 45 | 78 | 46 | 241 | 0.32 | 2.31
